Shown are actives, neighbours in structure and some others; about 2.9% of the full set was active somewhere.
C2C12 statin – suppression of simvastatin myotoxicity | C2C12 myotubes + simvastatin, ATP luminescence, 48 h; scaled: DMSO 0, geranylgeraniol control 100 | actives 0.78% (n = 330,000) | AID 602340 | rescue of ATP level, % at 7.49 µM;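 active = mean ATP rescue above about 67%, or every replicate alone reaching that limit, limit read from the data, passing the limit was not always enough; inconclusive = no clear call, values can overlap the other calls; inactive = mean under the limit and some replicate under it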;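 note: myotubes were challenged with 10 µM simvastatin during compound exposure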
PGC1a acetyl inh – PGC1a acetylation modulation, inhibitor mode | actives 0.17% (n = 350,000) | AID 651687 | U2OS PGC1a acetylation, AlphaScreen anti-acetyl-lysine; with virally co-expressed GCN5 acetyltransferase | inhibition, % at 15.6 µM;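 active = every replicate shows inhibition of at least 40%; inconclusive = mean inhibition at least 40% but some replicate below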;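 note: 0% = neutral control wells and 100% = positive control wells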
DENV2 CPE rescue – DENV2-induced cell death inhibition; DENV2-infected cells, cytopathic effect rescue, plate reader; CPE inhibition, % at 9.99 µM; actives 1.7% (n = 350,000); AID 651640; in the data active = CPE inhibition above about 20%, passing the limit was not always enough; inconclusive = no clear call, values can overlap the other calls; tested in BHK-21 cells;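 note: 0% = median of neutral control wells and 100% = median of positive control wells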
S100A4 inh HTS – inhibitors of human S100A4 binding to myosin IIA peptide; inhibition, % at 10.7 µM; AID 652163; P26447; actives 0.14% (n = 360,000); S100A4/TAMRA-MyoIIA peptide fluorescence polarization;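 active = mean inhibition of at least 70% across replicates, with every replicate also reaching that level; inconclusive = mean inhibition reaches 70% but some replicates fall short; inactive = mean inhibition below 70%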
Target sequence (P26447 whole entry, looked up): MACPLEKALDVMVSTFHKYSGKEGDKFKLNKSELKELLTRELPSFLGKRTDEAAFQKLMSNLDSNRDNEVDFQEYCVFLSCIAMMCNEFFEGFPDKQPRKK
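Material: S100A4 monomer protein | Medium: HEPES pH 7.2 with CaCl2, KCl, NaCl, DTT, Triton | Reagent: Labelled myosin peptide probe, 5 nM | Doses: One dose per compound | Times: 5 min incubation before reading | Benchmarks: Neutral control DMSO, positive control TFP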
SIRT5 block – sirtuin-5 (human) deacylase inhibition; Q9NXA8; Purified SirT5, succinyl-peptide AMC, trypsin-coupled fluorescence; inhibition, % at 15 µM; actives 1.1% (n = 330,000); in the data active = inhibition above about 15%; inconclusive = no clear call, values can overlap the other calls
Target sequence (Q9NXA8 whole entry, looked up): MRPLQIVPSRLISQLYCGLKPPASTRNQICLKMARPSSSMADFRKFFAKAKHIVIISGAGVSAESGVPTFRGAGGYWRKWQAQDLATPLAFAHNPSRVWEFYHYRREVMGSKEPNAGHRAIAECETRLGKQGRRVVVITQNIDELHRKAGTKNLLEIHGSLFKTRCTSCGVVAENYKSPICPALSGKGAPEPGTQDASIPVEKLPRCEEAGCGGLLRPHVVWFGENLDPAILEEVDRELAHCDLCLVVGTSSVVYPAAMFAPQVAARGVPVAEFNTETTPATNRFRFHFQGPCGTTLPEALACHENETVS
* marks the source's active call; other numbers are inactive results.

How did C[C@H]1CN([C@@H](C)CO)C(=O)c2cccc(NS(=O)(=O)c3cccs3)c2O[C@@H]1CN(C)C(=O)Nc1ccc(C(F)(F)F)cc1 do in these assays?
C2C12 statin: 86*; PGC1a acetyl inh: -4; DENV2 CPE rescue: -2; S100A4 inh HTS: 1; SIRT5 block: 1

How did C[C@H]1CN([C@@H](C)CO)C(=O)Cc2cc(NC(=O)C3CCCCC3)ccc2O[C@H]1CN(C)S(=O)(=O)c1ccc(Cl)cc1 do in these assays?
C2C12 statin: 4; PGC1a acetyl inh: -8; DENV2 CPE rescue: 1; S100A4 inh HTS: 1; SIRT5 block: 5

How did COc1ccccc1-c1ccc2n(c1=O)C[C@H]1[C@H](CO)[C@@H](C(=O)NCC3CC3)N(S(C)(=O)=O)[C@@H]21 do in these assays?
C2C12 statin: 16; DENV2 CPE rescue: 4; S100A4 inh HTS: 2; SIRT5 block: -17

How did OC[C@@H]1[C@H](c2ccc(C#CC3CC3)cc2)[C@H]2CN(CCC(F)(F)F)CCCCN12 do in these assays?
PGC1a acetyl inh: -10; DENV2 CPE rescue: 2; S100A4 inh HTS: 2; SIRT5 block: -2

Results for C[C@@H]1CCCCO[C@@H](CN(C)S(=O)(=O)c2ccc(F)cc2)[C@@H](C)CN([C@@H](C)CO)C(=O)c2cc(NC(=O)c3ccccc3)ccc2O1 ?
PGC1a acetyl inh: -14; DENV2 CPE rescue: 93*; S100A4 inh HTS: -11; SIRT5 block: 2

What do the screens show for `C[C@@H]1CN([C@H](C)CO)S(=O)(=O)c2ccc(C#Cc3ccccn3)cc2O[C@@H]1CN(C)Cc1cccc(F)c1`?
C2C12 statin: 1; PGC1a acetyl inh: -18; DENV2 CPE rescue: 9; S100A4 inh HTS: 1; SIRT5 block: 27*

What do the screens show for `Cn1nc(C(F)(F)F)c(-c2ccc(Br)cc2)c1NC(=O)c1nccnc1C(=O)O`?
PGC1a acetyl inh: -1; DENV2 CPE rescue: -5; S100A4 inh HTS: 0; SIRT5 block: -2

What do the screens show for `Cc1cc(C)cc(N(C(=O)c2csnn2)C(C(=O)NC(C)(C)C)c2ccccn2)c1` (centres undefined)?
PGC1a acetyl inh: 2; S100A4 inh HTS: 11; SIRT5 block: 26*

Results for CCCNC(=O)N(C)C[C@H]1Oc2cc(-c3ccc(C)cc3)ccc2S(=O)(=O)N([C@H](C)CO)C[C@H]1C ?
C2C12 statin: -1; PGC1a acetyl inh: -5; DENV2 CPE rescue: -9; S100A4 inh HTS: 3; SIRT5 block: -3

What do the screens show for `Cc1noc(C)c1NC(=O)Nc1cccc2c1O[C@@H](CN(C)C(=O)Nc1c(C)noc1C)[C@H](C)CN([C@@H](C)CO)C2=O`?
C2C12 statin: -26; PGC1a acetyl inh: -5; DENV2 CPE rescue: 14; S100A4 inh HTS: -9; SIRT5 block: -6

What do the screens show for `N#C[C@@H]1[C@@H](c2ccccc2-c2cccc(F)c2)[C@@H](CO)N1C(=O)C1CCC1`?
PGC1a acetyl inh: -7; DENV2 CPE rescue: 29*; S100A4 inh HTS: 5; SIRT5 block: 2

What do the screens show for `C[C@H](c1ccccc1)N1C[C@@H](COCc2ccccc2)Oc2cccc(Oc3ccccc3)c2S1(=O)=O`?
DENV2 CPE rescue: 0; S100A4 inh HTS: -1

Results for CCN(C[C@H]1N[C@@](CC)(C(=O)OC)[C@H]2C(=O)N(C)C(=O)[C@@H]12)S(=O)(=O)c1ccc(C(F)(F)F)cc1 ?
C2C12 statin: 2; DENV2 CPE rescue: 52*; S100A4 inh HTS: -2; SIRT5 block: -5

What do the screens show for `O=C(NCc1ccccc1)[C@@H]1[C@@H](CO)[C@@H]2Cn3c(cccc3=O)[C@H]1N2C(=O)Cc1ccccn1`?
C2C12 statin: -10; DENV2 CPE rescue: 10; S100A4 inh HTS: 10; SIRT5 block: 1

Results for COC(=O)c1ccc(CSc2nnc(Nc3ccc(C)cc3)s2)o1 ?
C2C12 statin: 95*; PGC1a acetyl inh: -4

What do the screens show for `CCOCCN1CCN(c2c(CC)c(C)nc3cc(-c4cc(OC)cc(OC)c4)nn23)CC1`?
C2C12 statin: 99*; PGC1a acetyl inh: 3

Results for C[C@@H]1CN([C@H](C)CO)C(=O)Cc2cc(NC(=O)Cc3cn(C)c4ccccc34)ccc2O[C@H]1CN(C)Cc1ccc(-c2ccccc2)cc1 ?
C2C12 statin: 93*; PGC1a acetyl inh: -8; DENV2 CPE rescue: -11; S100A4 inh HTS: 34; SIRT5 block: -1

What do the screens show for `COc1cc2oc3ccccc3c2cc1N(CC(=O)N(C)C)S(=O)(=O)c1ccc(C)cc1`?
C2C12 statin: -2; PGC1a acetyl inh: 5

Screening results from PubChem BioAssay.
